In ChEMBL document CHEMBL4340510, “Design, synthesis, and biological evaluation of truncated deguelin derivatives as Hsp90 inhibitors” (Eur J Med Chem, 2019) one finds inhibition of growth and IC50 data, which are given here for 25 molecules.

Assay [1] has as its system NCI-H1299. The assay is described as follows: Antiproliferative activity against human NCI-H1299 cells assessed as inhibition of cell growth at 10 uM after 72 hrs by MTT assay relative to control. Type of assay: functional. As to conditions: NCI-H1299, 72 h, read-out: GI. The procedure, abridged:
(§1)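 Cells in RPMI 1640 are seeded at 4,000 cells/well and held 24 h at 37 °C, 5% CO2. Medium is replaced with compound-containing medium (DMSO ≤0.25%) for 72 h at 37 °C. MTT read-out by absorbance at 570 nm. Quadruplicate wells, repeated three times; values are means of three independent experiments.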

Assay [2] relates to NCI-H1299. The assay is described as follows: Antiproliferative activity against human NCI-H1299 cells assessed as inhibition of cell growth at 1 uM after 72 hrs by MTT assay relative to control. Format: functional. As to conditions: NCI-H1299, 72 h, read-out: GI. An outline of the steps:
as §1

Assay [3] deals with NCI-H1299. Kind of assay: Antiproliferative activity against human NCI-H1299 cells assessed as inhibition of cell growth at 0.1 uM after 72 hrs by MTT assay relative to control. As to conditions: NCI-H1299, 72 h, read-out: GI. Type of assay: functional. The procedure, abridged:
as §1
A general note: Formazan colour is commonly taken as a measure of viable cells.

The subject of a further assay is MCF7. Kind of assay: Antiproliferative activity against human MCF7 cells after 72 hrs by MTT assay. Type of assay: functional, cell-based. The settings on record: MCF7, 72 h. The procedure, abridged: as §1
The subject of assay [4] is NCI-H1299. Kind of assay: Antiproliferative activity against human NCI-H1299 cells after 72 hrs by MTT assay. Format: functional, cell-based. As to conditions: NCI-H1299, 72 h. An outline of the steps:
as §1

The next assay deals with A549. The assay is described as follows: Antiproliferative activity against human A549 cells after 72 hrs by MTT assay. Format: functional, cell-based. As to conditions: A549, 72 h. The procedure, abridged:
as §1

The target of assay [5] is Heat shock protein HSP 90-alpha (Homo sapiens, UniProt P07900). The assay is described as follows: Inhibition of FITC-geldanamycin binding to recombinant human full-length C-terminal His-tagged HSP90alpha […] (1 to 732 residues) expressed in Escherichia coli after 1 hr by fluorescence polarization assay. (In general: Polarisation of emitted light reports the rotation of a fluorescent probe.)

On to `COc1c(C(=O)C(C)c2ccccc2)ccc2c1C=CC(C)(C)O2` (stereo not drawn), for which, in the assay on NCI-H1299 [1], the inhibition of growth at 10 µM amounted to 15.5%. The inhibition of growth at 1 µM with NCI-H1299 [2] turned out to be 6.5%. Besides, the inhibition of growth at 0.1 µM with NCI-H1299 [3] was 4.5%.
Usually IC50 stands for the concentration at which inhibition is half-maximal. `COc1cc2c(cc1OC)[C@@H]1C(=O)c3ccc4c(c3O[C@@H]1CO2)C=CC(C)(C)O4` [DEGUELIN]: in the assay with NCI-H1299 [1], the inhibition of growth at 10 µM was found to be 65.3%. The IC50 in the assay with MCF7 was found to be 8.17 µM; in the assay with NCI-H1299 [4] it was 5.67 µM; in the assay with A549, 6.05 µM; in assay [5], 1.63 µM. In addition, the inhibition of growth at 1 µM with NCI-H1299 [2] came to 28.5%. Further, in the assay on NCI-H1299 [3], the inhibition of growth at 0.1 µM was determined as 9.9%.
In the case of `COc1ccc(CC(=O)c2ccc3c(c2O)C=CC(C)(C)O3)cc1`, in the assay with NCI-H1299 [1], the inhibition of growth at 10 µM was 16.1%. The inhibition of growth at 1 µM with NCI-H1299 [2] is 7.1%. In addition, in the assay on NCI-H1299 [3], the inhibition of growth at 0.1 µM was determined as 6.1%.
As for `COc1cc(CC(=O)c2ccc3c(c2OC)CCC(C)(C)O3)cc(OC)c1OC`, in the assay on NCI-H1299 [1], the inhibition of growth at 10 µM amounted to 67.5%. The IC50 with MCF7 turned out to be 5.22 µM; with NCI-H1299 [4], 5.72 µM; in the assay with A549 it was 5.33 µM; in assay [5], 0.28 µM. The inhibition of growth at 1 µM in the assay on NCI-H1299 [2] turned out to be 30.6%. In addition, in the assay with NCI-H1299 [3], the inhibition of growth at 0.1 µM worked out at 11%.
As for `COc1cc(/C=C/C(=O)c2ccc3c(c2O)C=CC(C)(C)O3)cc(OC)c1OC`, the inhibition of growth at 10 µM with NCI-H1299 [1] came to 12.3%. For the same molecule, the inhibition of growth at 1 µM in the assay on NCI-H1299 [2] was found to be 8.7%. The inhibition of growth at 0.1 µM in the assay on NCI-H1299 [3] stood at 3.8%.
Consider `COc1ccc(/C=C/C(=O)c2ccc3c(c2O)C=CC(C)(C)O3)cc1OC`, for which, in the assay on NCI-H1299 [1], the inhibition of growth at 10 µM amounted to 10.7%. In addition, the inhibition of growth at 1 µM in the assay on NCI-H1299 [2] was 6.4%. In addition, the inhibition of growth at 0.1 µM with NCI-H1299 [3] turned out to be 5.3%.
As to `COc1cc(CC(=O)c2ccc3c(c2OC)C=CC(C)(C)O3)cc(OC)c1OC`, the inhibition of growth at 10 µM in the assay with NCI-H1299 [1] amounted to 58.3%. The IC50 with MCF7 stood at 5.08 µM; in the assay on NCI-H1299 [4], 7.2 µM; in the assay on A549 it was 6.15 µM; in assay [5] it was 0.63 µM. In addition, the inhibition of growth at 1 µM with NCI-H1299 [2] was 27.4%. Further, the inhibition of growth at 0.1 µM in the assay with NCI-H1299 [3] was determined as 9.6%.
On to `COc1ccc(CC(=O)c2ccc3c(c2OC(C)=O)C=CC(C)(C)O3)cc1OC`, for which, in the assay with NCI-H1299 [1], the inhibition of growth at 10 µM stood at 19.5%. Moreover, in the assay on NCI-H1299 [2], the inhibition of growth at 1 µM worked out at 6.2%. In addition, the inhibition of growth at 0.1 µM in the assay on NCI-H1299 [3] is 4.1%.
As for `COc1c(C(=O)Cc2ccccc2)ccc2c1C=CC(C)(C)O2`, the inhibition of growth at 10 µM with NCI-H1299 [1] stood at 11.3%. Also, in the assay on NCI-H1299 [2], the inhibition of growth at 1 µM came out at 9.3%. In addition, the inhibition of growth at 0.1 µM with NCI-H1299 [3] worked out at 5.6%.
For the molecule `COc1ccc(CC(=O)c2ccc3c(c2OC)C=CC(C)(C)O3)cc1`, the inhibition of growth at 10 µM in the assay with NCI-H1299 [1] came to 10.6%. In addition, the inhibition of growth at 1 µM in the assay on NCI-H1299 [2] is 7.3%. Besides, the inhibition of growth at 0.1 µM in the assay with NCI-H1299 [3] came to 3.6%.
`COc1cc(CC(=O)c2ccc3c(c2OC)C=CC(C)(C)O3)cc(OC)c1`: the inhibition of growth at 10 µM in the assay on NCI-H1299 [1] was 40.1%. The inhibition of growth at 1 µM in the assay on NCI-H1299 [2] came out at 10.2%. Also, the inhibition of growth at 0.1 µM in the assay on NCI-H1299 [3] came to 7.1%.
Turning to `COc1ccc(CC(=O)c2ccc3c(c2OC)C=CC(C)(C)O3)cc1OC`, the inhibition of growth at 10 µM in the assay on NCI-H1299 [1] turned out to be 47.3%. Moreover, the IC50 with MCF7 is 6.88 µM; in the assay on NCI-H1299 [4] it was 11.8 µM; with A549, 6 µM; in assay [5], 0.09 µM. In the assay on NCI-H1299 [2], the inhibition of growth at 1 µM is 10.7%. Moreover, the inhibition of growth at 0.1 µM in the assay with NCI-H1299 [3] is 5.1%.
Turning to `COc1c(C(=O)Cc2ccc3c(c2)OCCO3)ccc2c1C=CC(C)(C)O2`, in the assay on NCI-H1299 [1], the inhibition of growth at 10 µM is 28.1%. Moreover, in the assay on NCI-H1299 [2], the inhibition of growth at 1 µM was determined as 6.5%. For the same molecule, the inhibition of growth at 0.1 µM with NCI-H1299 [3] came out at 3.5%.
Turning to `COc1ccc(C(C)C(=O)c2ccc3c(c2OC)C=CC(C)(C)O3)cc1` (stereo not drawn), in the assay with NCI-H1299 [1], the inhibition of growth at 10 µM is 13.3%. Moreover, the inhibition of growth at 1 µM with NCI-H1299 [2] is 10.8%. Moreover, the inhibition of growth at 0.1 µM in the assay with NCI-H1299 [3] is 7.1%.
With `COc1ccc(CC(O)c2ccc3c(c2OC)C=CC(C)(C)O3)cc1OC` (stereo not drawn), the inhibition of growth at 10 µM with NCI-H1299 [1] stood at 19.8%. Moreover, the inhibition of growth at 1 µM with NCI-H1299 [2] came out at 10.8%. Also, the inhibition of growth at 0.1 µM with NCI-H1299 [3] is 6.5%.
On to `CC1(C)C=Cc2c(ccc(C(=O)Cc3ccc(Cl)c(Cl)c3)c2O)O1`, for which the inhibition of growth at 10 µM in the assay with NCI-H1299 [1] was found to be 11.5%. Also, in the assay on NCI-H1299 [2], the inhibition of growth at 1 µM turned out to be 9.1%. Besides, in the assay with NCI-H1299 [3], the inhibition of growth at 0.1 µM is 8.3%.
With `CC(C)c1cc(C(=O)N2Cc3ccc(CN4CCN(C)CC4)cc3C2)c(O)cc1O` [ONALESPIB], the inhibition of growth at 10 µM in the assay on NCI-H1299 [1] is 95.7%. The IC50 in the assay on MCF7 stood at 0.29 µM; with NCI-H1299 [4], 0.37 µM; in the assay with A549, 0.44 µM; in assay [5], 0.02 µM. The inhibition of growth at 1 µM with NCI-H1299 [2] is 96.8%. For the same molecule, in the assay with NCI-H1299 [3], the inhibition of growth at 0.1 µM came to 94.8%.
For `CC1(C)C=Cc2c(ccc(C(=O)Cc3ccccc3)c2O)O1`, the inhibition of growth at 10 µM in the assay on NCI-H1299 [1] was found to be 15.1%. For the same molecule, the inhibition of growth at 1 µM in the assay with NCI-H1299 [2] stood at 7.8%. Moreover, the inhibition of growth at 0.1 µM in the assay with NCI-H1299 [3] came to 3.9%.
For `COc1ccc(CC(=O)c2ccc3c(c2O)C=CC(C)(C)O3)cc1OC`, the inhibition of growth at 10 µM in the assay on NCI-H1299 [1] came to 45.3%. For the same molecule, the inhibition of growth at 1 µM in the assay with NCI-H1299 [2] amounted to 8.2%. The inhibition of growth at 0.1 µM in the assay with NCI-H1299 [3] came to 4.8%.
`COc1ccc(/C=C/c2ccc3c(c2OC)C=CC(C)(C)O3)cc1OC`: in the assay with NCI-H1299 [1], the inhibition of growth at 10 µM came out at 14.4%. Besides, in the assay with NCI-H1299 [2], the inhibition of growth at 1 µM is 8.6%. The inhibition of growth at 0.1 µM in the assay with NCI-H1299 [3] was 5.2%.
With `COc1cc(CC(=O)c2ccc3c(c2O)C=CC(C)(C)O3)cc(OC)c1OC`, in the assay with NCI-H1299 [1], the inhibition of growth at 10 µM was found to be 49%. Besides, the IC50 with MCF7 worked out at 11.2 µM; with NCI-H1299 [4], 12 µM; with A549, 13.1 µM; in assay [5], 0.43 µM. In the assay with NCI-H1299 [2], the inhibition of growth at 1 µM amounted to 19.7%. Besides, the inhibition of growth at 0.1 µM in the assay on NCI-H1299 [3] was 9.7%.
Take `COc1ccc(CCC(=O)c2ccc3c(c2O)C=CC(C)(C)O3)cc1OC`: in the assay on NCI-H1299 [1], the inhibition of growth at 10 µM is 30.1%. Moreover, the inhibition of growth at 1 µM in the assay on NCI-H1299 [2] stood at 8.5%. The inhibition of growth at 0.1 µM in the assay on NCI-H1299 [3] amounted to 3.6%.
Regarding `COc1ccc(C(Cc2ccccc2)C(=O)c2ccc3c(c2OCc2ccccc2)C=CC(C)(C)O3)cc1OC` (stereo not drawn), the inhibition of growth at 10 µM with NCI-H1299 [1] came out at 9.9%. In addition, in the assay with NCI-H1299 [2], the inhibition of growth at 1 µM is 2.5%. The inhibition of growth at 0.1 µM in the assay on NCI-H1299 [3] is 2.1%.
As to `COc1ccc(CC(=O)c2ccc3c(c2OC)CCC(C)(C)O3)cc1OC`, the inhibition of growth at 10 µM with NCI-H1299 [1] was found to be 49.3%. Moreover, the IC50 with MCF7 was determined as 7.86 µM; in the assay on NCI-H1299 [4] it was 12.6 µM; with A549 it was 7.2 µM; in assay [5], 0.15 µM. Moreover, the inhibition of growth at 1 µM in the assay on NCI-H1299 [2] is 12.4%. The inhibition of growth at 0.1 µM in the assay with NCI-H1299 [3] was 7.2%.
In the case of `COc1ccc(OC)c(CC(=O)c2ccc3c(c2OC)C=CC(C)(C)O3)c1`, the inhibition of growth at 10 µM with NCI-H1299 [1] stood at 38.2%. Also, the inhibition of growth at 1 µM with NCI-H1299 [2] came out at 10.4%. Moreover, the inhibition of growth at 0.1 µM with NCI-H1299 [3] stood at 4.7%.
